Source: PubChem BioAssay
Results filed as inconclusive are left out.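 Rule for the calls, unless noted: active = RAM network inhibition above 8.4% in each of two replicates, 3 SD over the compound average; inconclusive = above 8.4% inhibition in only one replicate; inactive = 8.4% inhibition or less in each replicate.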

What was measured:
[1] = S. cerevisiae growth inhibition in permissive medium (OD615), pilot counter-assay for S. cerevisiae lifespan shortening project, permissive growth control (AID 705;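 active = growth inhibition above 25% in both replicates, a cutoff set 3 SD above the mean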); conditions: OD615, 24 h, at 10 µM, active compounds read high
Outline: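 System: S. cerevisiae with engineered DeaD lifespan system / Measured by: absorbance (optical density) at 615 nm / Read-out: reduction in yeast growth (OD615) / Times: 4 h cell pre-growth, 24 h exposure at 30 °C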

[2] = S. cerevisiae growth inhibition in restrictive medium, OD615, pilot screen, restrictive growth control, yeast lifespan reduction project (AID 706;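 active = growth inhibition above a set limit, 3 SD over mean compound inhibition, in both replicates, cut at about 43% in these data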;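 note: modified DeaD lifespan yeast strain shifted to restrictive glucose medium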); conditions: OD615, 48 h, at 10 µM, active compounds read high
Outline: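 System: Engineered S. cerevisiae DeaD strain | Buffer or medium: Glucose-based CSMM-D restrictive medium | Schedule: 4 h pre-incubation, 48 h exposure at 30 °C | Technique: Optical density at 615 nm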

[3] = doxorubicin toxicity protection in MRP-1 cells – H69AR cells, CellTiter-Glo, duplicate, MRP-1 activator project, pilot screen (AID 807;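 active = viability increase at or above a cutoff of the median across tested compounds plus 3 SD, cut at about 8.5% in these data, passing the limit was not always enough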;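 note: compound pretreatment 18-22 h then 72 h combined with doxorubicin; 0% = doxorubicin alone and 100% = vehicle without doxorubicin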); conditions: H69AR viability with doxorubicin, CellTiter-Glo luminescence; at 10 µM; active compounds read high
[4] = viability of HCT116 without oncogenic beta-catenin – human colon tumor cells, pilot screen (AID 823;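 active = cell viability at or below a set limit in both duplicate runs, the limit being the all-compound median minus 4 SD, cut at about 23% in these data, passing the limit was not always enough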;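 note: 0% = wells killed by 20 µM Hyamine and 100% = untreated DMSO cell wells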); conditions: HCT116 beta-catenin knockout viability, CellTiter-Glo, 60 h; at 10 µM; active compounds read low
[5] = RAM pathway blockade in budding yeast – dse1pr::URA3 reporter, 5-FOA selection, pilot screen (AID 869;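 active = inhibition over a set limit, the all-compound mean plus 3 SD, in both replicate runs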;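 note: 0% = DMSO wells with no growth and 100% = 10 µM 1-NA-PP1 with full growth; RAM network block rescues cells from 5-FOA so hits raise OD615 growth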); conditions: S. cerevisiae dse1pr::URA3 5-FOA growth, OD615, 2 d; at 10 µM; active compounds read high; strain carries analog-sensitive mutant Cbk1 kinase
[6] = RAM signaling pathway blockade in yeast – S. cerevisiae, Pdr1DBD-CYC8 efflux-inhibited sensitized strain, primary screen (AID 1298);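 note: 0% = DMSO untreated cells without growth and 100% = 10 µM 1-NA-PP1 full growth; higher means more yeast growth rescued from 5-FOA killing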; conditions: S. cerevisiae cbk1-as DSE1-URA3 strain, 5-FOA growth OD615, 2 d; at 50 µM; active compounds read high

CNC(=O)C1C2C=CC3(O2)C1C(=O)N(CCOC)C3C(=O)NCc1ccc(OC)cc1 (stereo not given)
inactive: growth inhibition [1] -11% | growth inhibition [2] 0.24% | viability increase [3] -1.22% | viability [4] 96% | inhibition [5] 1.67% | RAM network inhibition [6] 2.29%

CCSc1oc(-c2ccco2)nc1S(=O)(=O)c1ccc(F)cc1
inactive: growth inhibition [1] -15.7% | growth inhibition [2] -4.69% | viability increase [3] -3.11% | viability [4] 79% | inhibition [5] 0.335% | RAM network inhibition [6] 5.09%

CCN(Cc1ccncc1)C(=O)c1cccc(S(=O)(=O)N2CCOCC2)c1
inactive: growth inhibition [1] -4.12% | growth inhibition [2] 6.31% | viability increase [3] -2.89% | viability [4] 99.1% | inhibition [5] 1.07% | RAM network inhibition [6] 9.82%

CSc1nc(N(CCO)CCO)c2sc3nc(-c4ccco4)c4c(c3c2n1)CCC4
inactive: growth inhibition [1] -1.82% | growth inhibition [2] 8.15% | viability increase [3] -4.84% | viability [4] 93.9% | inhibition [5] 2.71% | RAM network inhibition [6] 8.3%

NC1=C(c2ccc(F)cc2)C(=O)CS1
inactive: growth inhibition [1] -17.2% | growth inhibition [2] 4.04% | viability increase [3] -1.22% | viability [4] 91.1% | inhibition [5] 1.85% | RAM network inhibition [6] 5.83%

COc1ccc(-c2cc3ccccc3n2CC(O)CN2CCOCC2)cc1 (stereo not given)
inactive: growth inhibition [1] -4.27% | growth inhibition [2] -5.21% | viability increase [3] -6.02% | viability [4] 89.7% | inhibition [5] 0.59% | RAM network inhibition [6] 2.87%

O=C(Nc1cccc(Cl)c1Cl)c1ccncc1
inactive: growth inhibition [1] -9.8% | growth inhibition [2] -0.975% | viability increase [3] -0.14% | viability [4] 103% | inhibition [5] 1.85% | RAM network inhibition [6] 4.88%

Cc1ccccc1-c1nnc(SCC(=O)Nc2ccc(Cl)cc2)n1N
inactive: growth inhibition [1] -8.16% | growth inhibition [2] 0.61% | viability increase [3] 2.22% | viability [4] 94.5% | inhibition [5] 1.17% | RAM network inhibition [6] 5.42%

COc1cc2[nH]c(=O)n(CCC(=O)N3CCN(c4cccc(C)c4C)CC3)c(=O)c2cc1OC
inactive: growth inhibition [1] 2.25% | growth inhibition [2] -5.83% | viability increase [3] -5.18% | viability [4] 84.2% | inhibition [5] 0.615% | RAM network inhibition [6] 5.67%

O=C(O)CN1C(=O)Nc2ccc(Br)cc2C1c1ccccc1 (stereo not given)
inactive: growth inhibition [1] 0.155% | growth inhibition [2] -8.88% | viability increase [3] -2.28% | viability [4] 93.6% | inhibition [5] -0.025% | RAM network inhibition [6] 0.79%

COc1ccc(NC(=O)C2CCC(C)(C(=O)O)C2(C)C)cc1 (stereo not given)
inactive: growth inhibition [1] 1% | growth inhibition [2] 3.7% | viability increase [3] -0.59% | viability [4] 96% | inhibition [5] 1.27% | RAM network inhibition [6] 3.75%

CC1(C)OC(=O)C(=C2CCCN2)C(=O)O1
inactive: growth inhibition [1] 0.65% | growth inhibition [2] -5.36% | viability increase [3] -1.34% | viability [4] 105% | inhibition [5] 0.815% | RAM network inhibition [6] 6.12%

Cc1cccc(NC(=O)Cn2cnc3c(cnn3-c3ccc(F)cc3)c2=O)c1C
inactive: growth inhibition [1] -1.04% | growth inhibition [2] -2.65% | viability increase [3] -8.31% | viability [4] 29.6% | inhibition [5] 0.735% | RAM network inhibition [6] 2.47%

O=C(Cn1nnc(-c2ccccc2NC(=O)c2ccccc2F)n1)NCc1ccco1
inactive: growth inhibition [1] -7.91% | growth inhibition [2] -7.09% | viability increase [3] -6.92% | viability [4] 73.9% | inhibition [5] 1.39% | RAM network inhibition [6] 4.52%

Cc1cc(C)c(C#N)c(=N)o1
inactive: growth inhibition [1] 23.3% | growth inhibition [2] 20.7% | viability increase [3] -3.83% | viability [4] 87.2% | inhibition [5] 1.2% | RAM network inhibition [6] 8.54%

CC(=O)c1ccc(NC(=O)CSc2nnc(NC(=O)CN3CCOCC3)s2)cc1
inactive: growth inhibition [1] 8.22% | growth inhibition [2] 7.59% | viability increase [3] -1.64% | viability [4] 102% | inhibition [5] 2.19% | RAM network inhibition [6] 0.62%

CCCCCn1c(=O)[nH]c2cc(C(=O)NCCCN(CC)CC)ccc2c1=O
inactive: growth inhibition [1] -20.8% | growth inhibition [2] -0.04% | viability increase [3] -4.48% | viability [4] 47.3% | inhibition [5] 1.65% | RAM network inhibition [6] 3.74%

C=C(C)Cn1c(CCNC(=O)C(C)(C)C)nc2ccccc21
inactive: growth inhibition [1] -12.7% | growth inhibition [2] 6.9% | viability increase [3] 0.45% | viability [4] 100% | inhibition [5] 2.33% | RAM network inhibition [6] 1.51%

NC(=O)C1CCN(c2nc(C3CC3)nc3c2nnn3Cc2ccccc2Cl)CC1
inactive: growth inhibition [1] -11.9% | growth inhibition [2] -3.43% | viability increase [3] -6.11% | viability [4] 84.4% | inhibition [5] 3.41% | RAM network inhibition [6] 0.99%

S=c1nc(-c2ccccc2)n(CCCN2CCOCC2)c2c1CCCC2
inactive: growth inhibition [1] -2.74% | growth inhibition [2] 23.8% | viability increase [3] -4.35% | viability [4] 103% | inhibition [5] 0.18% | RAM network inhibition [6] 3.63%
